Data taken from PubChem BioAssay.
A number with no mark means an inactive call. Inconclusive results are not listed. Active and inactive are the calls of the source.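 The calls were made as follows, unless noted: active = RAM network inhibition above 8.4% in each of two replicates, 3 SD over the compound average; inconclusive = above 8.4% inhibition in only one replicate; inactive = 8.4% inhibition or less in each replicate.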

What was measured:
[1] = OD615 S. cerevisiae growth inhibition, permissive medium, pilot counter-assay, permissive growth control for S. cerevisiae lifespan shortening project (AID 705;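 active = growth inhibition above 25% in both replicates, a cutoff set 3 SD above the mean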); details: OD615, 24 h, at 10 µM, stronger effect = higher value
In short: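 Material: engineered DeaD yeast; Compound: one dose 10 µM, DMSO 0.25% final; Detection: absorbance (optical density) at 615 nm; Buffer or medium: permissive raffinose/galactose medium; Timing: 24 h exposure, 30 °C.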

[2] = Restrictive medium S. cerevisiae growth inhibition, OD615, pilot screen of yeast lifespan reduction project, restrictive growth control (AID 706;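 active = growth inhibition above a set limit, 3 SD over mean compound inhibition, in both replicates, cut at about 43% in these data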;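 also: modified DeaD lifespan yeast strain shifted to restrictive glucose medium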); details: OD615, 48 h, at 10 µM, stronger effect = higher value
In short: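 Buffer or medium: restrictive glucose medium (CSMM-D); test system: modified S. cerevisiae; doses: single dose of 10 µM compound final, 0.25% DMSO; schedule: 48 h compound exposure at 30 °C; detection: absorbance (optical density) measured at 615 nm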

[3] = viability gain of MRP-1-high H69AR cells under doxorubicin, pilot screen, MRP-1 activator project, CellTiter-Glo, duplicate (AID 807;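 active = viability increase at or above a cutoff of the median across tested compounds plus 3 SD, cut at about 8.5% in these data, passing the limit was not always enough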;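 also: compound pretreatment 18-22 h then 72 h combined with doxorubicin; 0% = doxorubicin alone and 100% = vehicle without doxorubicin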); details: H69AR viability with doxorubicin, CellTiter-Glo luminescence; at 10 µM; stronger effect = higher value
[4] = growth suppression of PTEN-deleted HCT116, pilot screen, cell-based, HCT116 clonal line, CellTiter-Glo (AID 824;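 active = viability at or below 27.92% in each of two runs, the all-compound median minus 4 SD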;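 also: 0% = 20 µM Hyamine control and 100% = vehicle cell control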); details: 60 h, at 10 µM, stronger effect = lower value
[5] = inhibitors of the yeast RAM network, pilot screen, dse1pr::URA3 reporter, 5-FOA selection (AID 869;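 active = inhibition over a set limit, the all-compound mean plus 3 SD, in both replicate runs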;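 also: 0% = DMSO wells with no growth and 100% = 10 µM 1-NA-PP1 with full growth; RAM network block rescues cells from 5-FOA so hits raise OD615 growth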); details: S. cerevisiae dse1pr::URA3 5-FOA growth, OD615, 2 d; at 10 µM; stronger effect = higher value; strain carries analog-sensitive mutant Cbk1 kinase
[6] = RAM signaling pathway blockade in yeast – S. cerevisiae, Pdr1DBD-CYC8 efflux-inhibited sensitized strain, primary screen (AID 1298);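 also: 0% = DMSO untreated cells without growth and 100% = 10 µM 1-NA-PP1 full growth; higher means more yeast growth rescued from 5-FOA killing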; details: S. cerevisiae cbk1-as DSE1-URA3 strain, 5-FOA growth OD615, 2 d; at 50 µM; stronger effect = higher value
[7] = growth suppression of beta-catenin knockout HCT116, pilot screen, human colon tumor cells (AID 823;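 active = cell viability at or below a set limit in both duplicate runs, the limit being the all-compound median minus 4 SD, cut at about 23% in these data, passing the limit was not always enough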;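 also: 0% = wells killed by 20 µM Hyamine and 100% = untreated DMSO cell wells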); details: CellTiter-Glo, 60 h, at 10 µM, stronger effect = lower value

SMILES | growth inhibition [1] | growth inhibition [2] | viability increase [3] | viability [4] | inhibition [5] | RAM network inhibition [6] | viability [7]
COc1ccc(CCNC(=O)c2oc3ccc(S(=O)(=O)N4CCOCC4)cc3c2C)cc1OC | -0.835% | -1.39% | -4.32% | 78.8% | 1.17% | 3.69% | –
CC1Cc2ccccc2N1Cc1nc2scc(-c3cccs3)c2c(=O)[nH]1 (stereo not drawn) | 1.81% | 0.44% | -3.6% | 95.3% | 1.77% | 5.16% | –
O=C(Nc1nnc(-c2cccs2)o1)c1cccc(F)c1 | -18.7% | 9.29% | -1.42% | – | 0.745% | 3.47% | –
CSc1nc2c(cnn2-c2ccc(C)c(C)c2)c(=O)[nH]1 | 3.89% | 1.82% | -8.82% | – | 2.08% | 0.57% | –
Cc1csc(SCC(=O)c2ccc(S(=O)(=O)N3CCOCC3)cc2)n1 | 0.36% | 21.8% | -3.72% | 98.2% | 0.265% | 7.03% | –
COc1cc(C(=O)N2CCN(c3ccc(C)cc3C)CC2)cc(OC)c1OC | -4.88% | 2.84% | -5% | – | 0.135% | 4.77% | –
CC1=C(C(=O)OCc2ccc3c(c2)OCO3)C(c2ccccc2)NC(=O)N1 (stereo not drawn) | -12% | -9.41% | -4.88% | – | 1.81% | 2.03% | –
OC(COc1ccc(C2C=CCC2)cc1)CN1CCCCC1 (stereo not drawn) | 0.36% | -8.12% | -4.7% | – | 1.75% | 3.83% | –
Cc1nc(N2CCN(Cc3ccc4c(c3)OCO4)CC2)c2oc3ccccc3c2n1 | -0.195% | -1.24% | -4.93% | – | 2% | 4.68% | –
Cc1onc(-c2ccccc2Cl)c1C(=O)N1CCN(c2cccc(Cl)c2)CC1 | -18.9% | -13.7% | -6.53% | 22% (active) | 2.73% | 10.4% | –
COc1ccc(Oc2ccc(S(=O)(=O)N3CCCCC3)cc2S(=O)(=O)N2CCCCC2)cc1 | -4.96% | -0.32% | -3.43% | 87.1% | 1.56% | 3.99% | –
COc1ccc(S(=O)(=O)Cc2ccc(C(=O)N3CCN(c4ccc(Cl)cc4)CC3)o2)cc1 | 2.93% | -3.86% | -4.86% | – | 0.375% | 6.31% | –
O=C(CSCc1ccc(Cl)cc1)NCC1CCCO1 (stereo not drawn) | -7.79% | -2.08% | – | 101% | 1.34% | 3.99% | 102%
Cn1nc(-c2ccc(Cl)cc2)c2cc(C(=O)NCCN3CCOCC3)sc21 | -4.46% | -5.2% | -7.41% | – | 0.45% | -1.47% | –
O=C(CSc1oc(-c2ccc(F)cc2)nc1S(=O)(=O)c1ccc(F)cc1)NCC1CCCO1 (stereo not drawn) | -8.11% | -3.3% | -7.22% | – | 1.05% | 6.87% | –
O=S(=O)(Cc1ccccc1)N1CCc2ccccc2C1 | 2.65% | -4.61% | -0.66% | 95.8% | 3.92% | 6.16% | –
Cn1c(=O)[nH]c(=O)c2c1nc(SCC(=O)Nc1ccccc1)n2Cc1ccccc1 | -4.58% | 0.385% | – | 94.6% | 0.935% | 2.08% | 92%
CSc1nc(N2CCN(CCO)CC2)c2sc3nc(-c4ccco4)c4c(c3c2n1)CCC4 | -5.56% | -10.7% | -8.19% | – | -1.67% | -2.9% | –
CC(NC(=O)CN1CCN(Cc2ccc(Cl)cc2)C1=O)c1ccc2c(c1)OCCO2 (stereo not drawn) | 2.64% | -21.2% | – | 86.3% | -0.3% | 0.27% | 84.1%
Cc1cc(N2CCN(S(=O)(=O)c3ccc(Cl)cc3)CC2)c2ccccc2n1 | -3.2% | -2.46% | -2.62% | – | -0.15% | 2.74% | –
CCN1CCN(c2cc(C)c3cc(NC(=O)c4ccc(Br)o4)ccc3n2)CC1 | -8.91% | -15.6% | -8.37% | – | 1.75% | 0.84% | –

SMILES | growth inhibition [1] | growth inhibition [2] | viability increase [3] | viability [4] | inhibition [5] | RAM network inhibition [6] | viability [7]
COc1ccc(NC(=O)NCCCN2CCN(c3cc(C)ccc3C)CC2)cc1 | -11.2% | -19.5% | -6.14% | – | 0.485% | 2.1% | –
N#Cc1nc(COc2cccc(Cl)c2)oc1N1CCCC1 | 4.94% | 11.2% | – | 82.7% | -0.7% | 0.47% | 82.7%
Cn1c(C(=O)NC2CCCCCC2)cc2c(=O)n(C)c3ccccc3c21 | 1.31% | -8.3% | -6.4% | – | 1.1% | 2.31% | –
O=C(Nc1nnc(-c2cccs2)o1)c1cccc(Oc2ccccc2)c1 | 16.2% | 24.4% | -6.06% | – | 1.83% | 2.76% | –
CCOCCn1c(-c2ccc(OC)cc2)nc2ccccc21 | -16.9% | -10.7% | – | 82.8% | 1.63% | 5.07% | 93.6%
Cc1noc(/C=C/N(C)C)c1S(=O)(=O)N1CCCC(C(=O)Nc2ccc3c(c2)OCO3)C1 (stereo not drawn) | -1.3% | -0.88% | – | 89.7% | 2.2% | 7.17% | 89.1%
CCn1c(=O)c(=O)[nH]c2cc(C(=O)NC3CCCc4ccccc43)ccc21 (stereo not drawn) | -2.89% | -5.91% | -5.19% | – | 1.7% | 3.67% | –
CCOC(=O)c1ccc(NC(=O)N(CC)CC)cc1 | -7.39% | -1.5% | -0.97% | 97.4% | 0.865% | 2.51% | –
COc1cccc(C(=O)Nc2nnc(-c3ccc(Cl)cc3)o2)c1 | 2.17% | 2.42% | -3.33% | – | 1.6% | -1.16% | –
COc1cc(C(c2sc3ncnn3c2O)N2CCN(c3ccccc3F)CC2)cc(OC)c1OC (stereo not drawn) | 1.67% | -0.84% | – | 105% | 2.5% | 5.34% | 103%
CN1C(=O)C(O)(CC(=O)c2ccccn2)c2cc(Br)ccc21 (stereo not drawn) | -0.08% | 6.53% | -7.14% | – | 0.9% | 3.11% | –
CCC1CCCCN1C(=O)Cn1c(=O)oc2ccccc21 (stereo not drawn) | -8.32% | -4.71% | -2.07% | 101% | 1.96% | 4.3% | –
c1coc(CNc2c3c(nc4ccccc24)CCC3)c1 | -9.23% | -0.365% | -5.72% | – | -0.205% | 0.83% | –
CCOc1ccc(-c2cc(CCCC(=O)Nc3cccc(OC)c3)no2)cc1 | -6.04% | 3.52% | -5.12% | – | 3.28% | 0.05% | –
COc1ccc(N2CCN(CCNC(=O)CCNS(=O)(=O)c3cccs3)CC2)cc1 | -5.45% | -5.3% | -0.82% | 96.3% | 1.71% | 2.25% | –
O=C(CCS(=O)(=O)c1ccccc1)Nc1nc2c(s1)CCCC2 | -16.6% | -17.7% | -8.89% | – | 0.495% | 3.5% | –
O=C(CSc1nc(-c2ccco2)cc(C(F)(F)F)n1)Nc1ccc(C(=O)N2CCCCC2)cc1 | 0.645% | -0.65% | -2.87% | – | 1.97% | 3.42% | –
CCOC(=O)C1=C(C)N=c2s/c(=C\c3ccncc3)c(=O)n2C1c1ccc2c(c1)OCO2 (stereo not drawn) | -12% | 23.8% | -7.87% | – | 3.46% | 8.86% | –
COC(=O)c1ccc2[nH]c(C)c(CN3CCCC3)c(=O)c2c1 | -4.34% | 1.2% | -2.3% | 95.3% | 0.415% | 1.59% | –
Cc1ccccc1CN1C(=O)C(O)(CC(=O)c2ccncc2)c2ccccc21 (stereo not drawn) | -11.4% | -5.55% | -5.61% | – | 1.28% | 5.38% | –
Cc1cccc(-n2ncc3c(N4CC(C)CC(C)C4)ncnc32)c1 (stereo not drawn) | -1.33% | -3.92% | – | 78.1% | 1.74% | 6.19% | 59.9%
